Source: PubChem BioAssay (Broad Institute)
In the library only some 5.8% were active in any assay of this set; here they are far more common.
T cruzi growth: blocks T. cruzi growth in NIH3T3 culture | T. cruzi beta-gal in NIH3T3, GalScreen luminescence, 90 h | inhibition, % at 8.34 µM | hit rate 5.9% among 77,000 | AID 624255;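 active means mean inhibition above about 93%, with at least 55% of replicates each passing it, limit read from the data, passing the limit was not always enough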
Pf Dd2 inh: blocks growth of Plasmodium falciparum Dd2 parasites | P. falciparum Dd2 growth, SYBR Green, 72 h; stronger effect = lower value | activity change, % at 10 µM | hit rate 2.3% among 94,000; in the data active means activity change below about -80%
GASC1 inh: blocks human GASC-1 (KDM4C) demethylase activity; Q9H3R0; GST-KDM4C 2-372, H3K9me3 peptide, LANCE TR-FRET; inhibition, % at 12.5 µM; hit rate 0.15% among 96,000; AID 720574;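 active means mean replicate inhibition above about 25%, with at least 55% of replicates also reaching it, limit read from the data, passing the limit was not always enough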
Target sequence (Q9H3R0 2-372 limits assumed): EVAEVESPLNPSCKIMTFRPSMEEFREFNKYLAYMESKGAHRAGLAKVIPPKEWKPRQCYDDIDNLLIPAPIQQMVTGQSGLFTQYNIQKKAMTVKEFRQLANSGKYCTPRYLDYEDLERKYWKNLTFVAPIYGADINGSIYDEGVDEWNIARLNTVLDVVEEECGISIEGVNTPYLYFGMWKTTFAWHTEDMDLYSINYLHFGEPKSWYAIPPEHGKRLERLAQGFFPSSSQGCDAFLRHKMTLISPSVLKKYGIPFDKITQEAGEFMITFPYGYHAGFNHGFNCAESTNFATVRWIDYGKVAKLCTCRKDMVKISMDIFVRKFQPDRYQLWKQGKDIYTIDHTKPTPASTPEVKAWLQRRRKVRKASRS
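Test system: N-terminal GST-fused human GASC-1 (KDM4C) fragment, residues 2-372; quantity: GASC-1 enzyme at 10 nM final in reaction; dosing: single dose; schedule: 30 min demethylation and 1 h detection at room temperature; signal: LANCE TR-FRET, excitation 340 nm, emissions 618 and 671 nm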
IDH1 mut inh: blocks human IDH1 R132H reductase activity; O75874; diaphorase/resazurin fluorescence, 60 min; inhibition, % at 10 µM; hit rate 0.18% among 70,000; AID 624101; in the data active means inhibition above about 34%;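 further: 0% = DMSO and 100% = no enzyme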
An asterisk follows results filed as active; . = no result shown.

SMILES	T cruzi growth	Pf Dd2 inh	GASC1 inh	IDH1 mut inh
Cc1ccc(S(=O)(=O)Nc2ccc3c(c2)C(=O)N([C@@H](C)CO)C[C@@H](C)[C@@H](CN(C)Cc2ccc(C(F)(F)F)cc2)OCCCC[C@H](C)O3)cc1	.	-81*	0	1
COc1cccc(S(=O)(=O)N2CCCCN3[C@H](CO)[C@@H](c4ccc(-c5ccccc5)cc4)[C@@H]3C2)c1	65	-45	0	.
C[C@@H]1CN([C@@H](C)CO)C(=O)c2c(c3ccccc3n2C)-c2ccccc2CO[C@@H]1CN(C)S(=O)(=O)c1ccc([N+](=O)[O-])cc1	.	-77	0	.
Cc1noc(C)c1S(=O)(=O)N(C)C[C@@H]1OCCCC[C@H](C)Oc2ccc(NC(=O)Nc3ccccc3)cc2C(=O)N([C@H](C)CO)C[C@H]1C	.	-83*	0	0
CCCNC(=O)N1C[C@H]2[C@@H](c3ccccc31)[C@@H](CO)N2Cc1ccc2c(c1)OCO2	26	0	2	.
COc1ccc(NC(=O)N(C)C[C@H]2OCCCC[C@H](C)Oc3ccc(NS(=O)(=O)c4cccs4)cc3C(=O)N([C@H](C)CO)C[C@@H]2C)cc1	38	-24	0	2
COCc1cn(CC[C@@H]2CC[C@H](NC(=O)CCN3CCCCC3)[C@@H](CO)O2)nn1	-27	6	67*	68*
CN1C(=O)c2cc(NC(=O)C3CC3)ccc2OC[C@@H]2O[C@@H](CC(=O)NCc3cccc(F)c3)CC[C@H]21	20	3	-1	.
C[C@@H]1CN([C@H](C)CO)C(=O)c2cc(/C=C/c3ccccc3)cnc2O[C@@H]1CN(C)C(=O)C1CC1	.	-86*	-2	.
O=C(Nc1cc(F)ccc1F)N1CC(=O)N2[C@H](CO)[C@@H](c3ccc(C#CC4CCCCC4)cc3)[C@@H]2C1	.	-82*	-4	.
COc1ccccc1C#Cc1ccc([C@@H]2[C@@H](C#N)N(C(=O)C3CCCC3)[C@H]2CO)cc1	.	-88*	-1	.
COc1ccc(NC(=O)COc2cc(C)ccc2C)cc1NC(=O)c1ccco1	.	.	.	0
C[C@H](CO)N1C[C@H](C)[C@H](CN(C)Cc2ccc(C(=O)Nc3ccccc3N)cc2)Oc2c(NS(=O)(=O)c3ccc(F)cc3)cccc2C1=O	.	-85*	3	0
COc1ccc(S(=O)(=O)Nc2ccc3c(c2)C(=O)N([C@@H](C)CO)C[C@@H](C)[C@@H](CN(C)C(=O)Nc2cccc4ccccc24)OCCCC[C@H](C)O3)cc1	55	-88*	-4	3
COc1ccc(CN(C)C[C@@H]2OCCCC[C@@H](C)Oc3ccc(NC(=O)CCC(F)(F)F)cc3C(=O)N([C@@H](C)CO)C[C@@H]2C)cc1	-13	-36	0	0
COc1ccccc1C#Cc1ccc([C@H]2[C@H]3CN(S(C)(=O)=O)CCCCN3[C@H]2CO)cc1	75	-13	1	.
CCCC#Cc1cnc2c(c1)C(=O)N([C@H](C)CO)C[C@H](C)[C@@H](CN(C)Cc1cccnc1)O2	-4	-24	64*	100*
CCCC#Cc1cnc2c(c1)C(=O)N([C@@H](C)CO)C[C@@H](C)[C@H](CN(C)Cc1cccnc1)O2	0	-20	2	2
CCCC#Cc1ccc([C@@H]2[C@H]3CN(S(=O)(=O)CC)CCCCN3[C@H]2CO)cc1	17	6	0	.
COc1ccc(-c2ccc([C@@H]3[C@H]4CN(C(=O)NC(C)C)CC(=O)N4[C@H]3CO)cc2)cc1	.	-87*	0	.
C[C@@H]1CN([C@@H](C)CO)S(=O)(=O)c2ccc(-c3ccncc3)cc2O[C@H]1CN(C)Cc1ccc(Oc2ccccc2)cc1	54	-86*	4	8
O=C(Nc1ccccc1)N1C[C@@H]2N[C@H](C1)[C@@H]2c1ccc(/C=C/c2ccccc2)cc1	.	-89*	-3	.
C[C@@H]1CCCCO[C@@H](CN(C)Cc2ccc(C(F)(F)F)cc2)[C@@H](C)CN([C@@H](C)CO)C(=O)c2cc(NC(=O)c3ccncc3)ccc2O1	36	-6	-2	1
CC(C)C#Cc1ccc([C@@H]2[C@H](CO)N3C(=O)CN(S(=O)(=O)c4ccccc4)C[C@@H]23)cc1	.	-38	0	.
COc1ccc(NC(=O)N2CCCCN3[C@H](C2)[C@H](c2ccc(C4=CCCC4)cc2)[C@@H]3CO)cc1	48	-24	.	.
SMILES	T cruzi growth	Pf Dd2 inh	GASC1 inh	IDH1 mut inh
C/C=C/c1ccc([C@@H]2[C@H]3CN(C(=O)Nc4ccc(OC)cc4)CCCCN3[C@H]2CO)cc1	69	-72	2	.
C[C@@H]1CN([C@H](C)CO)C(=O)c2cccc(NC(=O)c3cnccn3)c2O[C@H]1CN(C)Cc1ccc(C(=O)Nc2ccccc2N)cc1	.	-91*	0	.
CC(C)NC(=O)N1[C@H](CO)[C@H](c2ccc(C#CC3CCCC3)cc2)[C@@H]1C#N	93	-40	-2	0
Cc1ccc(-c2ccc([C@@H]3[C@@H]4CN(Cc5ccccc5F)C[C@H]3N4)cc2)cc1	.	-87*	-3	.
Cc1cc(C(=O)Nc2cccc3c2O[C@H](CN(C)Cc2ccc(C(=O)Nc4ccccc4N)cc2)[C@@H](C)CN([C@H](C)CO)C3=O)n(C)n1	98	-88*	17	.
O=C(C1CCOCC1)N1C[C@H]2[C@@H](c3ccccc31)[C@H](CO)N2C(=O)Cc1ccccc1	52	-4	29*	.
CCN1[C@@H]2c3ccc(C4=CCCCC4)c(=O)n3C[C@@H]2[C@@H](CO)[C@@H]1C(=O)NCc1ccccn1	1	-6	4	.
O=S(=O)(Cc1ccccc1)N1CCCCN2[C@H](C1)[C@@H](c1ccc(-c3ccc(F)cc3)cc1)[C@@H]2CO	86	1	-3	.
N#C[C@@H]1[C@@H](c2ccc(C#CC3CCCCC3)cc2)[C@H](CO)N1C(=O)Cc1ccccn1	89	-51	-3	.
C[C@H]1CN([C@@H](C)CO)C(=O)c2cc(Br)cnc2O[C@H]1CN(C)CC1CCOCC1	-86	33	0	0
C[C@@H]1CN([C@H](C)CO)C(=O)c2cccc(NS(=O)(=O)c3cccs3)c2O[C@H]1CN(C)C(=O)Nc1cccc2ccccc12	-102	26	1	.
CCC(=O)N[C@H]1CC[C@@H](CC(=O)NCCN2CCCCC2)O[C@H]1CO	-62	1	.	0
C[C@H](CO)N1C[C@H](C)[C@H](CN(C)C(=O)NC2CCCCC2)OCCCC[C@H](C)Oc2ccc(NC(=O)NC3CCCCC3)cc2C1=O	3	-45	0	.
COc1cccc(S(=O)(=O)Nc2ccc3c(c2)[C@@H]2C[C@H](CC(=O)NCc4ccccc4F)O[C@@H](CO)[C@@H]2O3)c1	71	-79	7	0
